In BindingDB's records for doi:10.1021/jm00069a013 (University of North Carolina, 1993) one finds IC50 data, which are given here for seven molecules.

Test [1] in a line: Binding affinity against sigma receptor from guinea pig brain (minus cerebellum) homogenates, using the novel [3H]-(+/-)-4 as radioligand.
Test [2] can be described thus: Binding affinity against sigma receptor from guinea pig brain (minus cerebellum) homogenates, using [3H]ditolylguanidine (DTG) as radioligand. Summed up: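 Competition binding with whole guinea pig brain (minus cerebellum) homogenates in 10 mM Tris-HCl without added cations. Nonspecific binding was defined by 10 μM haloperidol. Concentrations were tested in duplicate, with three replications. IC50 values came from curve fitting.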

Where a name gives a salt, the structure may show the parent alone.

By IC50 is commonly meant the concentration at which inhibition is half-maximal. Low readings indicate greater potency in that assay, high ones weaker potency in that assay.

Take `CCN(CC)C1Cc2ccccc2C(c2ccccc2)C1` (trans isomer): the IC50 in test [1] stood at 4.5 nM; in test [2], 207 nM.

In the case of `CN(C)[C@H]1CCc2ccccc2[C@H]1c1ccccc1` [Dimethyl-(1-phenyl-1,2,3,4-tetrahydro-naphthalen-2-yl)-amine], the results for the 50% inhibitory concentration (IC50) in test [1] and in test [2] were 2760 nM and 3340 nM, respectively.

The molecule `CN(C)C1Cc2ccccc2C(c2ccccc2)C1` (stereo not drawn) [cis-Dimethyl-(4-phenyl-1,2,3,4-tetrahydro-naphthalen-2-yl)-amine; hydrochloride] showed an IC50 in test [2] of 960 nM.

Turning to `NC1Cc2ccccc2C(c2ccccc2)C1` (stereo not drawn) [trans-4-Phenyl-1,2,3,4-tetrahydro-naphthalen-2-ylamine; hydrochloride], the IC50 in test [2] was > 10000 nM.

Take `C=CCNC1Cc2ccccc2C(c2ccccc2)C1` (stereo not drawn) [trans-Allyl-(4-phenyl-1,2,3,4-tetrahydro-naphthalen-2-yl)-amine; hydrochloride]: the IC50 in test [1] came out at 117 nM.

The molecule `C=CCN(C)C1Cc2ccccc2C(c2ccccc2)C1` (stereo not drawn) [trans-Allyl-methyl-(4-phenyl-1,2,3,4-tetrahydro-naphthalen-2-yl)-amine; hydrochloride] had an IC50 in test [2] of 1550 nM.

As to `C=CCN(CC=C)C1Cc2ccccc2C(c2ccccc2)C1` (stereo not drawn) [trans-Diallyl-(4-phenyl-1,2,3,4-tetrahydro-naphthalen-2-yl)-amine; hydrochloride], the IC50 in test [1] worked out at 27 nM; in test [2] it was 538 nM.
